This is a sample that favours compounds with a hit; in the whole collection about 4.7% have one here.
NR3A LBD binder: binders of NR3A ligand-binding domain, primary screen, biophysical, differential scanning fluorimetry, uHTS | NR3A LBD differential scanning fluorimetry, Tm shift; 0% = protein alone, 100% = glycine-bound protein | Tm shift relative to glycine control, % at 25 µM | 340,000 compounds, 2.5% hits | AID 1259313, 2017;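 active = melting temperature shift of at least 10% of the positive control shift, at one fixed dose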
ADAM10 inh: human ADAM10 inhibitors, primary screen, biochemical, QFRET, HTS; Disintegrin and metalloproteinase domain-containing protein 10 (Homo sapiens), O14672; recombinant ADAM10, EDANS/DABCYL FRET peptide cleavage, 3 h; inhibition, % at 7 µM; 370,000 compounds, 0.62% hits; AID 720582, 2013;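 active = inhibition above a per-campaign cutoff equal to the mean of compounds falling between control-based bounds plus 3 SD, cut at about 20% in these data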;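 note: 0% = DMSO wells while the 100% control is not disclosed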
ADAM17 inh: ADAM17 inhibitors, primary screen, biochemical, QFRET | Disintegrin and metalloproteinase domain-containing protein 17 (Homo sapiens), P78536 | AID 720648, 2013 | inhibition, % at 6.95 µM | recombinant ADAM17, EDANS/DABCYL FRET peptide cleavage | 370,000 compounds, 0.83% hits;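 active = inhibition above the mean of compounds lying between control limits plus 3 SD, set per campaign, cut at about 8.5% in these data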;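 note: 0% = DMSO-only wells as the low control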
Target sequence (P78536 215-824 limits assumed): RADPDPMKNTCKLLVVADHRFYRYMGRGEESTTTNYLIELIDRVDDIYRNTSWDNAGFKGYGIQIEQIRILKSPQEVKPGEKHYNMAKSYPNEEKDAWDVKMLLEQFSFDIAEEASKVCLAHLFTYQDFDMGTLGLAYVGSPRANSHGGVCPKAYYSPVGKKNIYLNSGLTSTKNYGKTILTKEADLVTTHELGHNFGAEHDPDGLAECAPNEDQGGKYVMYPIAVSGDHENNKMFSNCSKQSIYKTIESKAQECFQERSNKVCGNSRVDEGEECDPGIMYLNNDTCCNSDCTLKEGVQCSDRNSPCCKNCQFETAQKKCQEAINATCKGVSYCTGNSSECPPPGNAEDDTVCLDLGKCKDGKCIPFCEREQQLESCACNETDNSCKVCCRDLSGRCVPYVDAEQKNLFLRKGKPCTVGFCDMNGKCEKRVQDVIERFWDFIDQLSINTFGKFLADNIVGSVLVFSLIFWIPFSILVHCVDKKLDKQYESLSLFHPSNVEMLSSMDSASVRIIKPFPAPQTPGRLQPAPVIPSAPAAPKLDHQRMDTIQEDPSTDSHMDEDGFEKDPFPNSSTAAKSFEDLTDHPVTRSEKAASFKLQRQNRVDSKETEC
SKN-1 inh: suppressors of acrylamide-induced Pgst-4::GFP reporter in worms, primary screen, SKN-1 inhibitor project, whole organism, uHTS, GFP/RFP fluorescence ratio, strain VP596. C. elegans VP596 Pgst-4::GFP/RFP ratio, 24 h. inhibition, % at 21.8 µM. 360,000 compounds, 0.49% hits;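 active = interference check ratio from 0.5 to 1.5 plus GFP to RFP signal ratio inhibition reaching or exceeding a fixed threshold, cut at about 30% in these data, passing the limit was not always enough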
MT1-MMP act inh: blockers of MT1-MMP proenzyme processing, primary screen, HT1080 RFP-PRO-GFP cells, GFP/RFP fluorescence; AID 651647, 2012; GFP/RFP ratio fluorescence, overnight; percent of plate control window, DMSO zero; Matrix metalloproteinase-14 (Homo sapiens), P50281; GFP/RFP ratio change, % at 20 µM; 360,000 compounds, 0.061% hits;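 active = GFP/RFP ratio change of at least 30% with cell ATP level not reduced by more than half and red fluorescence within 50% of control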
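Material: RFP-PRO-GFP reporter HT1080 cells. Dosing: single-point 20 µM compound, 1% DMSO. Controls: DMSO and RFP-L50D-GFP cell wells. Timing: cells overnight before dosing, compound overnight, 37 °C, 5% CO2. Measure: GFP/RFP fluorescence ratio.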
MPTP block: mitochondrial permeability transition pore inhibitors, primary screen, biochemical, isolated mouse mitochondria, absorbance | Ca2+ swelling absorbance, 30 min | inhibition, % at 10 µM | 360,000 compounds, 1.4% hits | AID 602449, 2012;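 active = inhibition of 50% or more, scaled per plate between neutral and stimulator controls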;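 note: 0% = DMSO wells given calcium and 100% = 1 mM EGTA wells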
Starred values were filed as active, the others as inactive; i = inactive; . = no result given.

SMILES	NR3A LBD binder	ADAM10 inh	ADAM17 inh	SKN-1 inh	MT1-MMP act inh	MPTP block
CCCCC(=O)N1CCN(c2nc3ccc(F)cc3s2)CC1	2	-9	-1	-2	-7	0
O=C(CSc1nnc(CNC(=O)c2ccc(F)cc2)o1)NCc1ccccc1	4	-3	0	-12	-1	0
COc1cc(/C=N/NC(=O)c2[nH]nc3c2CCc2ccccc2-3)ccc1O	29*	-10	-2	7	.	3
O=[N+]([O-])c1ccc(N/N=C/c2ccc(O)c(O)c2O)c(S(=O)(=O)N2CCOCC2)c1	23*	14	7	0	10	3
CCc1cc2c(SCC(=O)N3CC(=O)Nc4ccccc43)ncnc2s1	-4	-1	-2	1	-3	2
NC(=S)N/N=C\c1ccc(-c2cccc(Cl)c2Cl)o1	27*	-23	-11	4	-8	0
Cc1nn(C)c(Oc2cccc(C(F)(F)F)c2)c1C=O	4	-7	-5	-3	3	0
Cc1ccc(NC(=O)c2ccc(CSc3nnc(-c4ccncc4)n3C)cc2)cc1	1	-1	-5	8	4	0
CC(C)Cn1c(O)c(/C=C2\C=NN=C2c2ccccc2)sc1=S	30*	4	7	9	6	44
O=C(Nc1cccc(Cl)c1)Nc1cccc(C(=O)O)c1	-11	-2	-1	16	1	5
C/C(=N\NC(=O)CCc1c[nH]c2ccccc12)c1ccc([N+](=O)[O-])cc1	22*	-1	-1	4	-1	1
O=C1/C(=C\c2cccs2)SC(=S)N1C1CCS(=O)(=O)C1 (stereo not drawn)	0	9	3	39*	0	0
O=c1oc2ccc(Br)cc2cc1S(=O)(=O)c1ccc(F)cc1	8	.	.	6	-16	0
Cc1ccc([C@@H]2CC=C(C(=O)O)[C@H](c3ccc(Br)cc3)N2S(=O)(=O)c2ccccc2C)cc1	-4	16	2	-11	0	1
C[C@H]1CN([C@@H](C)CO)C(=O)c2cccc(NC(=O)Nc3ccc(C(F)(F)F)cc3)c2O[C@@H]1CN(C)C(=O)Nc1ccc(F)cc1	21*	23*	6	6	7	0
O=C(OCC(=O)N1N=C(c2ccc(Cl)cc2)CC1c1ccco1)c1ccccc1O (stereo not drawn)	1	-6	-5	38*	-15	0
C[C@@H]1CN([C@@H](C)CO)C(=O)Cc2cc(NC(=O)Nc3cccc4ccccc34)ccc2O[C@@H]1CN(C)Cc1ccc(C(F)(F)F)cc1	13*	-79	-6	6	9	2
C=CCn1c(SCC(=O)Nc2sccc2C(N)=O)nc2ccc(Cl)cc2c1=O	1	5	0	11	-9	1
CC(/C=C1\SC(=O)N(CC(=O)Nc2ccc(O)cc2)C1=O)=C\c1ccccc1	10*	8	3	12	-1	4
COCCN=C1OC(=O)N2C(=O)C3=C4[C@@H](C[C@H]5C(=O)N(c6ccccc6)C(=O)[C@H]5[C@H]4[C@@]12Cc1ccccc1)[C@H]1C(=O)N(c2ccccc2)C(=O)[C@H]1[C@H]3C	3	-2	3	14	-9	3
CCOc1cc(/C=C2\SC(=O)N(c3ccc(O)cc3)C2=O)ccc1O	0	-4	-5	-4	-37	12
CN(C)c1nc(NCc2ccccc2)nc(SCC(=O)Nc2ccc(Cl)c(Cl)c2)n1	32*	7	0	5	-6	45
CCOC(=O)c1cc(CC)sc1NC(=O)c1ccc2c(c1)OCCO2	2	-18	-6	14	-1	2
O=C(NC(Cc1ccccc1)C(=O)Oc1ccc2c(C(F)(F)F)cc(=O)oc2c1)OCc1ccccc1 (stereo not drawn)	14*	.	.	13	-32	4
COc1ccc(Cl)c(-c2cc(C(=O)Nc3ccc(F)cc3)[nH]n2)c1	.	8	7	-3	3	18
SMILES	NR3A LBD binder	ADAM10 inh	ADAM17 inh	SKN-1 inh	MT1-MMP act inh	MPTP block
COc1ccccc1Cn1c(/C=C/c2ccccc2)nc2ccccc21	11*	i	-255	9	-13	6
Brc1cccc(-c2nc(-c3ccncc3)no2)c1	2	0	1	77*	-3	1
C[C@@H]1CN([C@@H](C)CO)C(=O)CCCn2cc(nn2)CO[C@H]1CN(C)C(=O)Nc1ccc(C(C)(C)C)cc1	.	-10	-3	.	.	.
Cc1ccc(-c2nc3n(n2)Cc2ccccc2-3)cc1	1	-15	-3	21	-2	0
CC1CN(C(=O)COC(=O)/C=C/c2ccc(C(F)(F)F)cc2)CC(C)O1 (stereo not drawn)	0	4	-5	-5	1	-1
CCCCOP(=O)(c1ccc(N(C)C)cc1)C(Nc1ccccc1)c1ccccc1 (stereo not drawn)	13*	10	6	-4	-35	5
NS(=O)(=O)c1ccc(-c2ccc(/C=N/NC(=O)c3ccccc3O)o2)cc1	13*	-72	-17	3	-3	4
C=CCOc1cccc(C2C(C(=O)c3ccco3)=C(O)C(=O)N2Cc2ccco2)c1 (stereo not drawn)	3	-8	-2	14	-2	1
O=C(Nc1ccccc1N1CCOCC1)c1ccc([N+](=O)[O-])o1	19*	5	-6	1	1	2
CCOc1ccc(CNC(=S)N/N=C/c2cccnc2)cc1	1	-7	-1	16	6	2
CCCNCc1cc(Cl)c(OCC)c(Cl)c1	-1	4	0	42*	.	-1
CNc1nc2c3ccccc3n(C(C)=O)c2s1	18*	-3	8	-3	7	0
Cc1ccc(/C=N/c2sc3c(c2C(N)=O)CCCC3)o1	-2	-13	-5	6	0	-2
COc1ccc(C2=C(CN(C)C)C(c3ccccc3)c3ccccc3O2)cc1 (stereo not drawn)	11*	10	4	-1	-4	3
O=C(Nc1nc(-c2ccccn2)cs1)c1ccc(-c2ccccc2F)o1	12*	-77	-11	2	-1	10
Cc1ccc(SCCC(=O)Nc2ccccc2C(=O)NC(C)C)cc1	14*	3	0	7	-7	1
COc1ccc(C(=C(CC(=O)O)C(=O)OC(C)(C)C)c2cc(OC)c(OC)c(OC)c2)cc1OC	4	-12	-1	12	-1	-1
